From PubChem BioAssay
PHOSPHO1 inh: PubChem AID 1565 | inhibition, % at 13.3 µM | recombinant PHOSPHO1, absorbance phosphatase assay | hit rate 1.1% among 290,000; in the data active = inhibition above about 60%
Target sequence (Q8TCT1 whole entry, looked up): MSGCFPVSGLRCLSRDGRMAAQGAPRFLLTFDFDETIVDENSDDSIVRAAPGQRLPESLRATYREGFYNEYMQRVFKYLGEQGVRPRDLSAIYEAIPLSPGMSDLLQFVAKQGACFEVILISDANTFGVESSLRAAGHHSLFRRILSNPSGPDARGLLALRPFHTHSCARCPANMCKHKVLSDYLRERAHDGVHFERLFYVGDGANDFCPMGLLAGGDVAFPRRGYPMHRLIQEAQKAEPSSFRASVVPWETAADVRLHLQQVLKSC
HCV core dimer: inhibitors of HCV core protein dimerization, primary screen, biochemical, TR-FRET, high-throughput; TR-FRET GST/Flag-core106 dimerization, 1536-well; hit rate 0.33% among 300,000; inhibition, % at 5 µM;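 active = inhibition above the mean of all tested compounds plus 3 SD, set per screening campaign, cut at about 45% in these data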
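Test system: GST/Flag-tagged HCV core106 proteins; Medium: KF-containing HEPES buffer, pH 7.45, DTT, CHAPS, BSA; Times: compound-protein-antibody incubation 4 h at 22.5 °C; Detection: TR-FRET 671 and 617 nm emission; Benchmarks: wells lacking GST-core106 and wells with excess unlabelled core106.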
ALR H2O2 inh: inhibitors of human ALR sulfhydryl oxidase, primary screen, biochemical, H2O2 detection, HRP-luminol luminescence, single point; AID 485317, 2010; hit rate 3.8% among 290,000; FAD-linked sulfhydryl oxidase ALR (Homo sapiens), P55789; purified ALR, DTT oxidation; inhibition, % (test concentration not listed);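 active = mean replicate inhibition above about 79%, with every replicate also reaching it, limit read from the data; inconclusive = only one of the two criteria met; inactive = mean below limit and not every replicate reaching it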
HSF1 inh: HSF1 inhibitors in luciferase reporter cells, primary screen, cell-based, NIH3T3, luminescence; NIH3T3-HGL HSE-luciferase, MG132-induced, luminescence 8 h; hits give low values; activity change, negative = inhibition, % at 7.5 µM (by protocol); hit rate 0.77% among 300,000; AID 2098, 2009;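 active = more than half of replicate wells show activity change below -50%, luminescence cut by over half; inconclusive = some wells, but at most half, below -50%; inactive = no replicate well below -50%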;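 note: luciferase reports HSF-1 transcriptional activity via heat shock element; 0% = median of DMSO wells and -100% = zero luminescence signal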
AI-2 QS mod: Vibrio harveyi AI-2 quorum sensing modulators, primary screen, JMH597 strain, luminescence/OD600 ratio; Vibrio harveyi JMH597 AI-2 luminescence/OD600 ratio, 9 h; hits give low values; strain lacks LuxN and CqsS sensors; 0 = neutral-control median; activity change, % at 7.5 µM; hit rate 0.4% among 300,000; in the data active = activity change below about -75%, passing the limit was not always enough; inconclusive = no clear call, values can overlap the other calls;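 note: luminescence divided by OD600 gain over 9 h not by final OD600 alone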
HSF-1 act: HSF-1 activators, primary screen, NIH3T3-HGL cells, MG132 stress, luminescence, single point; NIH3T3-HGL HSF-1 luciferase reporter, 8 h; 100% = twice DMSO control signal; activation, % at 9 µM; hit rate 1.7% among 300,000; AID 504408, 2011;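 active = mean replicate activation of at least 50% with a set share of replicates each reaching 50%; inconclusive = only one of those two conditions met; inactive = mean below 50% and too few replicates reaching it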;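 note: 0% = median of the neutral control wells and 100% = twice that signal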
* marks the source's active call; other numbers are inactive results; ? = inconclusive; / = no result shown. The list is not random: actives were taken first. Their share in the collection is about 6.8%.

SMILES	PHOSPHO1 inh	HCV core dimer	ALR H2O2 inh	HSF1 inh	AI-2 QS mod	HSF-1 act
CC(=O)c1ccc(N2CCN(C(=O)Nc3ccc(C)cc3)CC2)cc1	-17	-3	-24	-6	22	1
CCOC(=O)C1=C(COC(=O)CSc2ccc(C)cc2)NC(=O)NC1C (stereo unspecified)	/	/	-24	/	/	/
COc1ccc(N2CCN(S(=O)(=O)c3cccc4cccnc34)CC2)cc1	9	-2	78*	4	-8	5
Cc1cccc[n+]1C1C(c2ccccc2)C(C#N)=C(C(=C=[N-])C#N)NC1(O)C1CC1 (stereo unspecified)	28	32	-2	1	-1	6
N#CC1=C2N=C(N)c3c(sc4c3CCCCC4)N2C2=C(C(=O)CCC2)C1c1ccccc1 (stereo unspecified)	70*	34	-18	0	12	13
CCC(=O)NC(=S)Nc1cccc(C(C)=O)c1	6	-6	-2	-3	-62	2
CC(=O)Cc1nsc(NC(=O)c2ccc(COc3ccccc3C)o2)n1	28	-12	/	-3	-1	-8
COc1ccc(-c2nc(CS(=O)CC(=O)NCCN3CCCCC3C)c(C)o2)cc1OC (stereo unspecified)	21	-11	100*	-6	-6	-7
O=[N+]([O-])c1cc(/C=N\Nc2nc(-c3ccccc3)cs2)ccc1O	-31	9	-8	11	28	28
O=C(Nc1ccc(Cl)c(Cl)c1)O/N=C/c1ccncc1	-10	-3	-12	8	-88*	8
O=S(=O)(c1cc(Cl)ccc1Cl)N1CC2CCCN2c2ccc(C(F)(F)F)cc21 (stereo unspecified)	16	5	/	25	15	70*
C=C(C)COc1ccc2c(CC)cc(=O)oc2c1	37	-2	-9	-10	5	3
c1ccc2c(-c3nc(-c4ccncc4)no3)cccc2c1	-11	-3	-4	36	21	78*
CCn1c(SC)nnc1C1CCCN(CC(=O)Nc2ccccc2N2CCOCC2)C1 (stereo unspecified)	-62	-5	11	15	12	67*
COc1ccc(OCCOC(=O)c2cc(S(=O)(=O)N3CCOCC3)c(Cl)cc2Cl)cc1	/	4	-9	13	22	4
Cc1c(/C=N\NC(=O)c2ccc(F)cc2)cnn1C	-3	-6	99*	10	14	-2
CSCCc1nc(SCC(=O)Nc2nnc(C)s2)[nH]c1C	68*	-2	0	-4	24	-8
Cc1ccccc1NCc1ccc(O)c2ncccc12	71*	-1	-21	-8	6	-12
Nc1cccc(-c2cn3cccnc3n2)c1	34	-3	99*	-5	25	-2
COc1cccc(CN2CC(C(=O)NCc3ccc(C)o3)CCC2=O)c1 (stereo unspecified)	-7	/	/	59	6	108*
Brc1c(CSc2nc3ccccc3s2)nc2ncccn12	19	-5	6	22	18	66*
O=C(Nc1cccc(S(=O)(=O)N2CCCCC2)c1)Nc1ccc(Cl)cc1Cl	-1	13	-9	15	54	33
O=C(COC(=O)CNS(=O)(=O)c1ccccc1)Nc1ncc(Cl)cc1Cl	/	/	0	/	/	/
Cc1cc(C)nc(/N=C(\N)Nc2ccc3c(c2)OCCO3)n1	37	0	-3	-54*	15	-60
COc1cc(N)c(Cl)cc1C(=O)OCC(=O)Nc1cccnc1Cl	/	3	-9	-1	17	-1
CCOCCn1c(SC(C)C(C)=O)nc2c1c(=O)[nH]c(=O)n2C (stereo unspecified)	32	2	-6	8	21	12
CC(=O)NC(C)C(=O)OCc1ccc(Cl)cc1Cl (stereo unspecified)	0	-1	2	7	33	3
CC(/C=N/NC(=O)Cn1cnc2ccccc21)=C\c1ccccc1	-15	11	-1	-66*	-9	-75
CC(=O)Nc1ccc(S(=O)(=O)NCCc2cc3ccc(C)c(C)c3[nH]c2=O)cc1	63*	3	-4	-1	26	-12
